Shown is part of a subset that was picked to be rich in hits.
YB-1 expression: YB-1 expression inhibition; 30,000 compounds, 0.37% hits; U2OS, qRT-PCR YB-1 vs CDIP delta delta Cp, 16 h; hits give high values; zero = DMSO, each unit about twofold; delta delta Cp (YB-1 minus CDIP) (concentration not given with the values);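 active = delta delta Cp rounded down to an integer at or above 3, about 3 SD of DMSO wells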;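 also: higher means less YB-1 transcript or more CDIP transcript relative to DMSO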
T cruzi HTS: blocks T. cruzi growth inside host cells; intracellular Trypanosoma cruzi in host cells, plate reader; activity score (inhibition), % at 5.01 µM; 22,000 compounds, 4.9% hits; AID 651903; in the data active = activity score above about 55%;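 also: parasites and compound incubated about four days before reading; 0% = median of neutral control wells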
INS-1E ATP HTS: rescue of cytokine-induced death in INS-1E beta cells; INS-1E cytokine-induced death, ATP luminescence, 48 h; normalised: neutral wells 0, positive control 100; protection from cytokine-induced ATP loss, % at 10 µM; 20,000 compounds, 0.1% hits; AID 488910;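 active = mean replicate protection from cytokine-induced ATP loss at least 50% and at least 75% of replicates each reaching 50%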
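Test system: INS-1E rat cells | Quantity: 8000 cells per well | Medium: Phenol-red-free RPMI with 5% fetal bovine serum | Reagent: Cytokine cocktail of IFN-γ, TNF-α and IL-1β | Doses: One compound concentration, pin transfer | Timing: 48 h co-treatment, 10 min post-lysis read | Technique: Luminescent ATP assay (CellTiter-Glo)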
Starred values were filed as active, the others as inactive; ? = inconclusive; / = no result shown.

SMILES | YB-1 expression | T cruzi HTS | INS-1E ATP HTS
C[C@@H]1CN([C@H](C)CO)C(=O)c2cccc(NC(=O)c3ccncc3)c2O[C@@H]1CN(C)CC1CCCCC1 | 0.1 | 12 | -11
O=c1cc(Nc2ccc(Cl)cc2)nc(COc2ccccc2)[nH]1 | -0.19 | / | /
O=C1NN=C(c2ccccc2)/C1=C1\OC(c2ccccc2)=CS1 | -0.29 | / | /
C[C@@H]1CN([C@H](C)CO)C(=O)Cc2cc(NC(=O)Cc3ccccc3)ccc2O[C@H]1CN(C)Cc1ccc(C(=O)Nc2ccccc2N)cc1 | -0.21 | 30 | -20
C[C@H](CO)N1C[C@H](C)[C@H](CN(C)S(=O)(=O)c2ccc(Cl)cc2)Oc2ccc(NS(=O)(=O)c3ccccc3)cc2C1=O | 0.21 | 62* | /
COc1ccc(NC(=O)/C=C/c2ccccc2)cc1 | -0.2 | / | /
C[C@H]1CN([C@@H](C)CO)C(=O)c2cccc(NC(=O)CCCCCC(=O)Nc3ccccc3N)c2O[C@@H]1CN(C)Cc1ccc2c(c1)OCO2 | 0.02 | 72* | 19
C[C@@H]1CN([C@@H](C)CO)C(=O)c2cccc(NC(=O)Nc3ccc(F)cc3)c2O[C@@H]1CN(C)Cc1ccc(-c2ccccc2)cc1 | -0.031 | 69* | -67
Cc1ccc(S(=O)(=O)Nc2ccc3c(c2)C(=O)N([C@H](C)CO)C[C@H](C)[C@@H](CN(C)Cc2ccc(C(F)(F)F)cc2)OCCCC[C@@H](C)O3)cc1 | 0.057 | 53 | -16
CC(=O)NC(C(=O)O[C@H]1CCC(C)(C)[C@@H]2CC=C3C(=O)OCC3(O)[C@@]12C)C(C)C (some centres undefined) | -0.76 | / | /
O=C(CN1CCc2ccccc21)Nc1scc2c1c(=O)oc1ccccc12 | -0.053 | / | /
O=C(c1cc2cc(Br)ccc2oc1=O)N1CCCc2ccccc21 | -0.5 | / | /
CCN(CC)C(=S)Oc1ccc(C#N)cc1 | -0.38 | / | /
C[C@H](CO)N1C[C@H](C)[C@@H](CN(C)Cc2ccc(C(F)(F)F)cc2)Oc2ccc(NS(=O)(=O)c3ccc(Cl)cc3)cc2C1=O | 0.41 | 71* | -8
CN(CCOC(=O)c1ccc(Cl)cc1)c1ncc(C(F)(F)F)cc1Cl | -0.32 | / | /
N#Cc1cnc(Sc2nnc(-c3ccncc3)n2-c2ccccc2)nc1N | -0.59 | / | /
C[C@H]1CN([C@@H](C)CO)C(=O)Cc2cc(NS(=O)(=O)c3cccs3)ccc2O[C@@H]1CN(C)Cc1ccc(-c2ccccc2)cc1 | 0.043 | 56* | -15
COc1ccc2c(=O)cc(-c3ccccc3OC)oc2c1 | 0.09 | / | /
Cc1cc(SCC(=O)NN)c(C)cc1Cl | 0.24 | / | /
C[C@@H]1CN([C@H](C)CO)C(=O)c2cccc(NC(=O)c3nc4ccccc4s3)c2O[C@H]1CN(C)CC1CCCCC1 | -0.074 | 58* | -8
Cc1ccc(S(=O)(=O)N(C)C[C@@H]2Oc3ccc(NC(=O)Nc4ccc(C(F)(F)F)cc4)cc3CC(=O)N([C@@H](C)CO)C[C@@H]2C)cc1 | 0.041 | ? | -57
CSC1=NC2(CCCCC2)NC2=C1CCCC2 | -0.19 | / | /
C=CCn1c(-c2cccs2)nc(-c2ccccc2)c1-c1ccccc1 | 0.37 | / | /
C[C@@H]1CCCCO[C@H](CN(C)C(=O)Nc2ccc(C(F)(F)F)cc2)[C@@H](C)CN([C@H](C)CO)C(=O)c2cc(NS(=O)(=O)c3ccc(Cl)cc3)ccc2O1 | -0.072 | 66* | -47
O=C1C(Nc2ccccc2)=CC(=O)c2ncccc21 | 3.1* | / | /
Cc1cc(C)c2c(c1C(=O)Nc1cccc(C(F)(F)F)c1)CC(C)(C)C2=O | -0.34 | / | /
C[C@@H]1CCCCO[C@H](CN(C)Cc2ccc(Cl)c(Cl)c2)[C@@H](C)CN([C@H](C)CO)C(=O)c2cc(NC(=O)Nc3ccc4c(c3)OCO4)ccc2O1 | -0.21 | 69* | -26
